The values that follow come from ChEMBL document CHEMBL4342473, “Lead Optimization of Benzoxazolone Carboxamides as Orally Bioavailable and CNS Penetrant Acid Ceramidase Inhibitors” (J Med Chem, 2020).

For series [1], the target named is T1, Sphingomyelin phosphodiesterase (Homo sapiens) (UniProt P17405).
T1 sequence (whole entry): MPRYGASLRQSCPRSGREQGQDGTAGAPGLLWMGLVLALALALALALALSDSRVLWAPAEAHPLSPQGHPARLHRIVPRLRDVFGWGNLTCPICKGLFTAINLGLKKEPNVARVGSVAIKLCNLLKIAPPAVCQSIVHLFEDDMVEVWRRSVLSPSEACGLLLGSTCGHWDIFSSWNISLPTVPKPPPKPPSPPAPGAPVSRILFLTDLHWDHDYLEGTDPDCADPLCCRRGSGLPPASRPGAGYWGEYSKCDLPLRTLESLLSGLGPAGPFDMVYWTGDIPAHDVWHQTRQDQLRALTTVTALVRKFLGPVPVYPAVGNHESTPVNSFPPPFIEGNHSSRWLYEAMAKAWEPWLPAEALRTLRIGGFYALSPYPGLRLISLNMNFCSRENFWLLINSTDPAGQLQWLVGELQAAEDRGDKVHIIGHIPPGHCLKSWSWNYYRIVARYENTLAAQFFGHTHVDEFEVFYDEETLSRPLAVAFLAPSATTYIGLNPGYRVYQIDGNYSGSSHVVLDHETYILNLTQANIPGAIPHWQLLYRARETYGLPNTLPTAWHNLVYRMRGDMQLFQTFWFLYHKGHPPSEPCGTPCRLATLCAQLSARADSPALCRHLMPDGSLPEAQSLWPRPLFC
The experiment in a line: Inhibition of human full length ASM at 1 to 10 uM using HMU-PC as fluorogenic substrate incubated for 45 mins by fluorescence based assay.

In series [2] the target is T2, Acid ceramidase (Homo sapiens) (UniProt Q13510).
T2 sequence (whole entry): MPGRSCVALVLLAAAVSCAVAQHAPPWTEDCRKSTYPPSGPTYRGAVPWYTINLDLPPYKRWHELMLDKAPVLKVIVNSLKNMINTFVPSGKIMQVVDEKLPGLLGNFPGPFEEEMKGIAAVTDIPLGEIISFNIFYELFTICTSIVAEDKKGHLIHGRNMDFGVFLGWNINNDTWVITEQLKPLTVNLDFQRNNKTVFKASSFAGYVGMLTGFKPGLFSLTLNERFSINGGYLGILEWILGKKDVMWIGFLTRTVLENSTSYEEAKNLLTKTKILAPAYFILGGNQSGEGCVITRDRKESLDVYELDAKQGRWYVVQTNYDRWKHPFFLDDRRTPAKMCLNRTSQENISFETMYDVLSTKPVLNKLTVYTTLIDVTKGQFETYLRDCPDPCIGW
The experiment in a line: Inhibition of acid ceramidase in human SH-SY5Y cells assessed as increase in intracellular accumulation of Cer (d18:0/16:0) measured after 3 hrs by LC/MS analysis. It is filed as cell-based. In short, it runs like this: (§1)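 SH-SY5Y neuroblastoma cells exposed 3 h to 1, 2.5, 5 and 10 μM; AC activity by LC/MS-based assay; ceramide species, sphingosine, SM and HexCer (d18:1/16:0) quantified by LC/MS; means ± S.E.M. of at least six determinations, experiment repeated twice.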

The target in series [3] is T2, Acid ceramidase (Homo sapiens). The experiment in a line: Inhibition of acid ceramidase in human SH-SY5Y cells assessed as decrease in sphingosine level measured after 3 hrs by LC/MS analysis. It is filed as cell-based. In short, it runs like this:
as §1

For series [4] the target is unchanged. The experiment in a line: Inhibition of acid ceramidase in human SH-SY5Y cells assessed as change in intracellular accumulation of SM (d18:1/16:0) up to 10 uM measured after 3 hrs by LC/MS analysis. The format is cell-based. In short, it runs like this: as §1
The target is the same in series [5]. The experiment in a line: Inhibition of acid ceramidase in human SH-SY5Y cells assessed as change in intracellular accumulation of HexCer (d18:1/16:0) up to 10 uM measured after 3 hrs by LC/MS analysis. The format is cell-based. In short, it runs like this:
as §1

Series [6] deals with Mus musculus. Nature of the series: Neuroprotective activity in ip dosed C57BL/6J/129SvEV mouse model of Gaucher's disease assessed as reduction in GluSph (d18:1) level in brain administered once daily for 14 days measured 1 hr post-last dose by MS analysis. The format is functional, organism-based. In short, it runs like this: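 4L;C* mice (neuropathic Gaucher model) given 30 or 90 mg kg–1 i.p. once daily for 14 days from postnatal day 5; killed 1 h after last dose; brain GluSph (d18:1) measured; N = 4–8 per group, mixed sexes.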

Series [7] concerns Mus musculus. Nature of the series: Neuroprotective activity in ip dosed Twitcher mouse model of Krabbe's disease assessed as reduction in GalSph (d18:1) level in brain administered once daily for 20 days measured 1 hr post-last dose by MS analysis. It is filed as functional, organism-based. In short, it runs like this: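 Twitcher mice dosed i.p. at 30 or 90 mg kg–1 once daily for 20 days from postnatal day 10; sacrificed 1 h after last dose; brain GalSph (d18:1) measured; N = 3 males + 3 females per group.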

The nature of series [8]: Unbound plasma concentration in twitcher mouse model of Krabbe's disease at 30 mg/kg, ip administered once daily for 20 days measured 1 hr post-last dose. The conditions noted are these: in vivo. The format is ADME, organism-based. In short, it runs like this: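 Twitcher mice dosed i.p. once daily for 20 days, sacrificed 1 h after last dose (day 20); drug measured in plasma and brain; unbound levels from unbound fractions (mean of two technical replicates); N = 3 males + 3 females per group.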

For a further series, the target named is T3, Acid ceramidase (Homo sapiens, UniProt Q13510).
T3 sequence (Q13510 whole entry): T2 sequence (whole entry)
The experiment in a line: Time-dependent inhibition of human acid ceramidase expressed in HEK293 cells using Rbm14-12 as substrate by fluorescence assay. It is filed as cell-based. In short, it runs like this:
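hAC-enriched lysates with fluorogenic substrate Rbm 14-12; vehicle 1% DMSO; time-dependent inhibition analysed for ki/KI and ki; two independent experiments, each in two technical replicates.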

For series [9], the target named is T2, Acid ceramidase (Homo sapiens). Nature of the series: Inhibition of acid ceramidase in human SH-SY5Y cells at 10 uM using N-lauroyl ceramide as substrate by LC/MS analysis. It is filed as cell-based. The conditions noted are these: TDE = time-dependent effect. In short, it runs like this:
(§2)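 Human neuroblastoma SH-SY5Y cells incubated with compound at 10 μM for 30 min, 1 h, 3 h and 6 h; AC activity by LC/MS-based activity assay; Cer (d18:0/16:0), Cer (d18:1/16:0), sphingosine, SM (d18:1/16:0) and HexCer (d18:1/16:0) quantified by LC/MS.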

Series [10] shares this target. Nature of the series: Inhibition of acid ceramidase in human SH-SY5Y cells assessed as change in intracellular accumulation of SM (d18:1/16:0) at 10 uM measured up to 6 hrs by LC/MS analysis. The format is cell-based. In short, it runs like this: as §2
Series [11] has the same target. The experiment in a line: Inhibition of acid ceramidase in human SH-SY5Y cells assessed as change in intracellular accumulation of HexCer (d18:1/16:0) at 10 uM measured up to 6 hrs by LC/MS analysis. The format is cell-based. In short, it runs like this: as §2
Series [12] in a line: Ratio of unbound drug level in brain of twitcher mouse model of Krabbe's disease at 90 mg/kg,ip administered once daily for 20 days measured 1 hr post-last dose to EC50 for inhibition of acid ceramidase in Krabbe's disease patient-derived primary fibroblasts. It is filed as organism-based. As to conditions: in vivo. In short, it runs like this:
(§3)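 Twitcher mice (3 males + 3 females per group) got 30 or 90 mg kg–1 i.p. once daily for 20 days from postnatal day 10 and were sacrificed 1 h after the day-20 dose. Plasma and brain levels were measured, and unbound brain level came from brain fraction unbound (two technical replicates). The EC50 was from Krabbe patient primary fibroblasts exposed 2 h to a concentration series (two independent experiments, duplicates).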

Series [13] is described as follows: Ratio of unbound drug level in brain of twitcher mouse model of Krabbe's disease at 30 mg/kg,ip administered once daily for 20 days measured 1 hr post-last dose to EC50 for inhibition of acid ceramidase in Krabbe's disease patient-derived primary fibroblasts. The format is organism-based. The conditions noted are these: in vivo. In short, it runs like this:
as §3

Each structure is given as a SMILES string. Activity calls are given as the source filed them. No cut-off for these calls is given here.

Usually kinact stands for the rate constant of inactivation at saturating inhibitor.

`CC(C)CNC(=O)n1c(=O)oc2cc(C3CCN(C)CC3)ccc21`: the inhibition result in [1], in series [4], in series [5], in [10] and in series [11] was “inactive” throughout. The inhibition result in series [2] is “Dose-dependent effect”; in series [3] it was “Dose-dependent effect”; in [9], “Tde”. Further, the Activity entry in the series with Mus musculus [6] and with Mus musculus [7] was “Dose-dependent effect” in each case. Moreover, in series [8], the “Cp(f)” value stood at 110 nM. In addition, the kinact on Acid ceramidase was 0.15 min⁻¹. Further, the Ratio in series [12] worked out at 5.2; in [13] it was 2.
